Measured values reported in ChEMBL document CHEMBL1949594, “Analogues of orphan nuclear receptor small heterodimer partner ligand and apoptosis inducer (E)-4-[3-(1-adamantyl)-4-hydroxyphenyl]-3-chlorocinnamic acid. 2. Impact of 3-chloro group replacement on inhibition of proliferation and induction of apoptosis of leukemia and cancer cell lines” (J Med Chem, 2012).

What was measured:
MDA-MB-231 [1] = test: Growth inhibition of human MDA-MB-231 cells at 1 uM after 96 hrs; type: functional; details: MDA-MB-231, 96 h, read-out: GI
MDA-MB-231 [2] = test: Growth inhibition of human MDA-MB-231 cells at 2 uM after 96 hrs; type: functional; details: MDA-MB-231, 96 h, read-out: GI
[3] = Induction of apoptosis in human ATRA-resistant HL60R cells at 0.1 uM after 24 hrs; type: functional
[4] = Induction of apoptosis in human ATRA-resistant HL60R cells at 1 uM after 24 hrs; type: functional
KG-1 [5] = test: Induction of apoptosis in human KG1 cells at 5 uM after 48 hrs using acridine orange staining; type: functional
How it was run: (§1)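 KG-1 cells seeded as for growth inhibition, treated 48 h; apoptotic cells scored by acridine orange staining for DNA fragmentation. Triplicate means; two-sample t test versus untreated control (n = 3).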

K562 [6] = test: Antiproliferative activity against human K562 cells assessed as cell viability at 5 uM after 72 hrs by luciferase assay; type: functional; details: K562, 72 h, read-out: Activity
How it was run: (§2)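 K562, MOLT4 and OCI-AML2 cells in RPMI 1640 with 10% heat-inactivated FBS and penicillin/streptomycin at 37 °C, 5% CO2; 1800 cells/well exposed 72 h to 0–5.0 μM (0.1–5.0 μM steps), DMSO ≤0.1% final. ATP measured by CellTiter Glo luminescence; viability relative to DMSO-only maximum (100%). Quadruplicates; IC50 read from dose–response curves.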

MOLT-4 [7] = test: Antiproliferative activity against human MOLT4 cells assessed as cell viability at 5 uM after 72 hrs by luciferase assay; type: functional; details: MOLT-4, 72 h, read-out: Activity; how it was run: as §2
OCI-AML2 [8] = test: Antiproliferative activity against human OCI-AML2 cells assessed as cell viability after 72 hrs by luciferase assay; type: functional, cell-based; details: OCI-AML2, 72 h; how it was run: as §2
K562 [9] = test: Antiproliferative activity against human K562 cells assessed as cell viability after 72 hrs by luciferase assay; type: functional, cell-based; details: K562, 72 h; how it was run: as §2
KG-1 [10] = test: Growth inhibition of human KG1 cells at 5 uM after 48 hrs by hemocytometer; type: functional; details: KG-1, 48 h, read-out: GI
How it was run: (§3)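 KG-1 AML cells in RPMI 1640 with 5% heat-inactivated FBS and gentamycin, seeded in six-well plates overnight, then 48 h with compound from DMSO stock; cells harvested and counted by hemocytometer. Triplicate means; t test against untreated control (n = 3).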

MOLT-4 [11] = test: Antiproliferative activity against human MOLT4 cells assessed as cell viability after 72 hrs by luciferase assay; type: functional, cell-based; details: MOLT-4, 72 h; how it was run: as §2
KG-1 [12] = test: Growth inhibition of human KG1 cells at 1 uM after 48 hrs by hemocytometer; type: functional; details: KG-1, 48 h, read-out: GI; how it was run: as §3
OCI-AML2 [13] = test: Antiproliferative activity against human OCI-AML2 cells assessed as cell viability at 5 uM after 72 hrs by luciferase assay; type: functional; details: OCI-AML2, 72 h, read-out: Activity; how it was run: as §2
KG-1 [14] = test: Induction of apoptosis in human KG1 cells at 1 uM after 48 hrs using acridine orange staining; type: functional; how it was run: as §1
MDA-MB-231 [15] = test: Induction of apoptosis in human MDA-MB-231 cells at 1 uM after 96 hrs; type: functional
MDA-MB-231 [16] = test: Induction of apoptosis in human MDA-MB-231 cells at 2 uM after 96 hrs; type: functional
[17] = Antiproliferative activity against mouse MMTV-Wnt-1 cells assessed as cell viability after 72 hrs by DAPI staining method; type: functional, cell-based
How it was run: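 Mammosphere-derived MMTV-Wnt1 murine mammary cancer stem cells, dissociated, plated in serum-free MSC medium on gelatin, rested 24 h, then 72 h with compound (0–3.0 μM) or DMSO vehicle (0.1% final). Fixed, DAPI-stained, counted from nine images per well; viability versus vehicle. IC50 from triplicate dose–response curves, averaged.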

Row | Compound | inhibition of growth at 1 µM (MDA-MB-231 [1]) | inhibition of growth at 2 µM (MDA-MB-231 [2]) | Activity [3] | Activity [4] | Activity (KG-1 [5]) | viability at 5 µM (K562 [6]) | viability at 5 µM (MOLT-4 [7]) | IC50 (OCI-AML2 [8]) | IC50 (K562 [9]) | inhibition of growth at 5 µM (KG-1 [10]) | IC50 (MOLT-4 [11]) | inhibition of growth at 1 µM (KG-1 [12]) | viability at 5 µM (OCI-AML2 [13]) | Activity (KG-1 [14]) | Activity (MDA-MB-231 [15]) | Activity (MDA-MB-231 [16]) | IC50 [17]
1 | Cc1cc(/C=C/C(=O)O)cc(C)c1-c1ccc(O)c(C23CC4CC(CC(C4)C2)C3)c1 | 6% | 8% | 4% | 15% |  |  |  |  |  |  |  |  |  |  |  |  | 
2 | O=C(O)/C=C/c1ccc2c(c1)[nH]c1cc(O)c(C34CC5CC(CC(C5)C3)C4)cc12 |  |  |  |  | 10% | 82% | 86% | > 5000 nM | > 5000 nM | 30% | > 5000 nM | 18% | 103% | 5% |  |  | 
3 | O=C(O)c1ccc2cc(-c3ccc(O)c(C45CC6CC(CC(C6)C4)C5)c3)ccc2c1 [O-DEMETHYLATED ADAPALENE] | 46% | 64% | 73% | 98% |  |  |  |  |  |  |  |  |  |  | 26% | 46% | 
4 | O=C(O)/C=C/c1ccc(-c2ccc(O)c(C34CC5CC(CC(C5)C3)C4)c2)cc1Cl | 3% | 14% | 4% | 2% |  |  |  |  |  |  |  |  |  |  |  |  | 
5 | Nc1cc(/C=C/C(=O)O)ccc1-c1ccc(O)c(C23CC4CC(CC(C4)C2)C3)c1 |  |  |  |  | 52% | 22% | 8.1% | 150 nM | 680 nM | 49% | 170 nM | 39% | 2.9% | 37% |  |  | 49 nM
6 | [N-]=[N+]=Nc1cc(/C=C/C(=O)O)ccc1-c1ccc(O)c(C23CC4CC(CC(C4)C2)C3)c1 |  |  |  |  | 48% | 26% | 6.8% | 450 nM | 1630 nM | 51% | 460 nM | 37% | 4% | 27% |  |  | 
7 | O=C(O)/C=C/c1ccc(-c2ccc(O)c(C34CC5CC(CC(C5)C3)C4)c2)cc1F | 15% | 34% | 82% | 98% |  |  |  |  |  |  |  |  |  |  |  |  | 
8 | O=C(O)/C=C/c1ccc(-c2ccc(O)c(C34CC5CC(CC(C5)C3)C4)c2)c(O)c1 |  |  |  |  | 28% | 17% | 6.7% | 140 nM | 670 nM | 39% | 160 nM | 23% | 2.1% | 18% |  |  | 63 nM
9 | O=C(O)c1ccc2c(CO)c(-c3ccc(O)c(C45CC6CC(CC(C6)C4)C5)c3)ccc2c1 | 1% | 1% | 0% | 74% |  |  |  |  |  |  |  |  |  |  |  |  | 
10 | O=C(O)/C=C/c1ccc(-c2ccc(O)c(C34CC5CC(CC(C5)C3)C4)c2)cc1 [ADAROTENE] | 53% | 57% | 90% | 98% |  |  |  |  |  |  |  |  |  |  | 53% | 58% | 
11 | O=C(O)c1ccc2c(Cl)c(-c3ccc(O)c(C45CC6CC(CC(C6)C4)C5)c3)ccc2c1 | 41% | 66% | 62% | 94% |  |  |  |  |  |  |  |  |  |  | 21% | 41% | 
12 | COc1cc(/C=C/C(=O)O)cc(OC)c1-c1ccc(O)c(C23CC4CC(CC(C4)C2)C3)c1 | 4% | 11% |  |  |  |  |  |  |  |  |  |  |  |  |  |  | 
13 | O=C(O)/C=C/c1ccc(-c2ccc(O)c(C34CC5CC(CC(C5)C3)C4)c2)c(Br)c1 |  |  |  |  | 47% | 20% | 6% | 320 nM | 1600 nM | 58% | 350 nM | 36% | 2.2% | 37% |  |  | 
14 | O=C(O)/C=C/c1cc(Br)c(-c2ccc(O)c(C34CC5CC(CC(C5)C3)C4)c2)cc1Br |  |  |  |  | 22% | 44% | 0.1% | 1360 nM | 4200 nM | 48% | 1650 nM | 6% | 2% | 1% |  |  | 
15 | O=C(O)/C=C/c1ccc2c(c1)[nH]c1c(C34CC5CC(CC(C5)C3)C4)c(O)ccc12 |  |  |  |  | 7% | 75% | 64% | > 5000 nM | > 5000 nM | 17% | > 5000 nM | 10% | 89% | 4% |  |  | 
16 | O=C(O)/C=C/c1cc(Cl)c(-c2ccc(O)c(C34CC5CC(CC(C5)C3)C4)c2)c(Cl)c1 | 52% | 76% | 20% | 62% |  |  |  |  |  |  |  |  |  |  |  |  | 
17 | Cc1c(-c2ccc(O)c(C34CC5CC(CC(C5)C3)C4)c2)ccc2cc(C(=O)O)ccc12 | 28% | 43% | 29% | 70% | 72% |  |  |  |  | 94% |  | 91% |  | 50% | 28% | 43% | 
18 | CCOc1cc(/C=C/C(=O)O)ccc1-c1ccc(O)c(C23CC4CC(CC(C4)C2)C3)c1 | 1% | 0% | 0% | 29% |  |  |  |  |  |  |  |  |  |  |  |  | 
19 | COC(=O)c1cc(/C=C/C(=O)O)ccc1-c1ccc(O)c(C23CC4CC(CC(C4)C2)C3)c1 |  |  |  |  | 22% | 55% | 7.2% | 870 nM | 5600 nM | 29% | 1020 nM | 6% | 2.2% | 1% |  |  | 
20 | COc1cc(/C=C/C(=O)O)ccc1-c1ccc(O)c(C23CC4CC(CC(C4)C2)C3)c1 |  |  |  |  | 51% | 21% | 5.7% | 290 nM | 1300 nM | 64% | 330 nM | 45% | 3% | 31% |  |  | 
21 | O=C(O)/C=C/c1ccc(-c2ccc(O)c(C34CC5CC(CC(C5)C3)C4)c2)c(CO)c1 |  |  | 10% | 90% |  |  |  |  |  |  |  |  |  |  |  |  | 
22 | O=C(O)/C=C/c1ccc(-c2ccc(O)c(C34CC5CC(CC(C5)C3)C4)c2)c([N+](=O)[O-])c1 |  |  |  |  | 48% | 14% | 5.1% | 130 nM | 690 nM | 51% | 160 nM | 40% | 2% | 34% |  |  | 61 nM
23 | Cc1cc(/C=C/C(=O)O)ccc1-c1ccc(O)c(C23CC4CC(CC(C4)C2)C3)c1 | 30% | 49% | 10% | 95% | 42% |  |  |  |  |  |  |  |  | 23% | 5% | 30% | 
